Test results taken from article PMC6018888 (Drug Design, Development and Therapy, 2018).

Assay: Verinurad plasma pharmacokinetics, Phase I single and multiple dose study
Format: in vivo, human
Conditions: for GMR AUC0–24 (day 6/day 1) / GMR AUC0–∞ (day 6/day 1) / GMR Cmax (day 6/day 1): fed (day 6) vs fasted (day 1); for Tmax: median (range); for AUC(0-t): AUC0–24, Japanese subjects; for half-life: t1/2, Japanese subjects
Summary of the method: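 Oral modified-release tablets were given once as a single dose on day 1 (fasted overnight ≥10 h) and day 6 (after a moderate-fat breakfast), then daily fed through day 12. Serial plasma was sampled to 72 h on days 1 and 12, to 24 h on day 6, and predose on days 8–11. Samples were stored at −70°C. Cmax and AUC0–24 came from noncompartmental analysis, with comparisons as geometric mean ratios.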

[1] = Japanese subjects, 2.5 mg single dose
[2] = Japanese subjects, 5 mg single dose
[3] = Japanese subjects, 10 mg single dose
[4] = Japanese subjects, 15 mg single dose
[5] = Japanese subjects, across the dose groups 2.5–15 mg, fed vs fasted
[6] = male, human, plasma, oral, 5 mg, 5 mg once daily multiple doses, fed, day 12, geometric mean (95% CI)
[7] = male, human, plasma, oral, 10 mg, 10 mg once daily multiple doses, fed, day 12, geometric mean (95% CI)
[8] = male, human, plasma, oral, 15 mg, 15 mg once daily multiple doses, fed, day 12, geometric mean (95% CI)
[9] = multiple verinurad 10 mg doses, fed

Compound: CC(C)(Sc1ccncc1-c1ccc(C#N)c2ccccc12)C(=O)O [verinurad]
- AUC0–24 GMR, % (95% CI), Japanese/non-Asian (10 mg multiple dose, fed): 123 (93.0–162) %
- AUC0–24 GMR, % (95% CI), Japanese/non-Asian, bodyweight normalized to 70 kg (10 mg multiple dose, fed): 96.9 (77.4–121) %
- Cmax GMR, % (95% CI), Japanese/non-Asian (10 mg multiple dose, fed): 138 (112–171) %
- Cmax GMR, % (95% CI), Japanese/non-Asian, bodyweight normalized to 70 kg (10 mg multiple dose, fed): 109 (94.4–126) %
- AUC0–24 GMR, % (95% CI), Japanese/non-Asian (10 mg single dose, fasted): 134 (111–161) %
- AUC0–24 GMR, % (95% CI), Japanese/non-Asian, bodyweight normalized to 70 kg (10 mg single dose, fasted): 106 (84.5–132) %
- Cmax GMR, % (95% CI), Japanese/non-Asian (10 mg single dose, fasted): 199 (167–237) %
- Cmax GMR, % (95% CI), Japanese/non-Asian, bodyweight normalized to 70 kg (10 mg single dose, fasted): 157 (132–187) %
- AUC0–24 GMR, % (95% CI), Japanese/non-Asian (10 mg single dose, fed): 176 (137–227) %
- AUC0–24 GMR, % (95% CI), Japanese/non-Asian, bodyweight normalized to 70 kg (10 mg single dose, fed): 139 (114–170) %
- Cmax GMR, % (95% CI), Japanese/non-Asian (10 mg single dose, fed): 142 (107–189) %
- Cmax GMR, % (95% CI), Japanese/non-Asian, bodyweight normalized to 70 kg (10 mg single dose, fed): 112 (88.5–143) %
- GMR AUC0–24 (day 6/day 1) [1]: 146 (101–211) %
- GMR AUC0–∞ (day 6/day 1) [1]: 131 (82.9–208) %
- GMR Cmax (day 6/day 1) [1]: 116 (105–128) %
- Rac, accumulation ratio (day 12/day 6), AUC0–24 (Japanese subjects, 2.5 mg, fed): 1.06 (0.672–1.68)
- Tmax (Japanese subjects, 5 mg once daily multiple doses, fed, day 12): 4.00 (2.00–10.0) h
- GMR AUC0–24 (day 6/day 1) [2]: 185 (121–283) %
- GMR AUC0–∞ (day 6/day 1) [2]: 173 (108–278) %
- GMR Cmax (day 6/day 1) [2]: 126 (89.1–179) %
- Rac, accumulation ratio (day 12/day 6), Cmax (Japanese subjects, 5 mg, fed): 1.24 (1.01–1.53)
- AUC0–24 (Japanese subjects, 10 mg single dose, fasted, day 1, geometric mean (95% CI)): 93.4 (74.2–118) ng·h/mL
- GMR AUC0–24 (day 6/day 1) [3]: 209 (172–253) %
- GMR AUC0–∞ (day 6/day 1) [3]: 197 (181–215) %
- GMR Cmax (day 6/day 1) [3]: 99.7 (85.1–117) %
- Rac, accumulation ratio (day 12/day 6), AUC0–24 (Japanese subjects, 10 mg, fed): 0.886 (0.679–1.16)
- Rac, accumulation ratio (day 12/day 6), Cmax (Japanese subjects, 10 mg, fed): 1.14 (0.774–1.64)
- AUC0–24 (Japanese subjects, 15 mg single dose, fed, day 6, geometric mean (95% CI)): 239 (137–416) ng·h/mL
- GMR AUC0–24 (day 6/day 1) [4]: 107 (89.1–128) %
- GMR AUC0–∞ (day 6/day 1) [4]: 100 (83.1–120) %
- GMR Cmax (day 6/day 1) [4]: 112 (90.6–139) %
- Rac, accumulation ratio (day 12/day 6), AUC0–24 (Japanese subjects, 15 mg, fed): 1.20 (0.979–1.46)
- Rac, accumulation ratio (day 12/day 6), Cmax (Japanese subjects, 15 mg, fed): 1.09 (0.823–1.44)
- effect of moderate-fat meal on plasma AUC0–∞ (increase) [5]: 0%–97%
- effect of moderate-fat meal on plasma Cmax (increase) [5]: 0%–26%
- AUC0–24 (Japanese, 10 mg single dose, fasted, geometric least square mean): 93.4 ng·h/mL
- Cmax (Non-Asian, 10 mg single dose, fed, geometric least square mean): 15.4 ng/mL
- AUC(0-t) [6]: 80.9 ng·h/mL
- Cmax (male, human, plasma, oral, 5 mg, Cmax, Japanese subjects, 5 mg once daily multiple doses, fed, day 12, geometric mean (95% CI)): 11.5 ng/mL
- half-life [6]: 7.85 h
- AUC(0-t) [7]: 173 ng·h/mL
- Cmax (male, human, plasma, oral, 10 mg, Cmax, Japanese subjects, 10 mg once daily multiple doses, fed, day 12, geometric mean (95% CI)): 24.9 ng/mL
- Tmax (male, human, plasma, oral, 10 mg, Tmax, Japanese subjects, 10 mg once daily multiple doses, fed, day 12): 4.5 h
- half-life [7]: 6.93 h
- AUC(0-t) [8]: 286 ng·h/mL
- Cmax (male, human, plasma, oral, 15 mg, Cmax, Japanese subjects, 15 mg once daily multiple doses, fed, day 12, geometric mean (95% CI)): 41.5 ng/mL
- half-life [8]: 9.79 h
- AUC higher in Japanese vs non-Asian subjects [9]: 23%
- Cmax higher in Japanese vs non-Asian subjects [9]: 38%
